Measurements reported in ChEMBL document CHEMBL4411315, “Discovery of Novel Dual Histone Deacetylase and Mammalian Target of Rapamycin Target Inhibitors as a Promising Strategy for Cancer Therapy” (J Med Chem, 2019).
Calls of active or inactive are those of the source. No cut-off for these calls is given here.

Assays:
MM1.S [1] = experiment: Induction of apoptosis in human MM1S cells assessed as necrotic cells at 80 nM after 48 hrs by Annexin V-FITC/propidium iodide staining-based flow cytometric analysis (reference value: 0.32%); format: functional
Histone deacetylase 4 = Histone deacetylase 4 (Homo sapiens, UniProt P56524); experiment: Inhibition of recombinant full length human HDAC4 expressed in baculovirus infected sf9 cells using Ac-peptide-AMC as substrate preincubated for 15 mins followed by substrate addition and measured after 1 hr by fluorescence assay
Chain of Histone deacetylase 4 (P56524 whole entry): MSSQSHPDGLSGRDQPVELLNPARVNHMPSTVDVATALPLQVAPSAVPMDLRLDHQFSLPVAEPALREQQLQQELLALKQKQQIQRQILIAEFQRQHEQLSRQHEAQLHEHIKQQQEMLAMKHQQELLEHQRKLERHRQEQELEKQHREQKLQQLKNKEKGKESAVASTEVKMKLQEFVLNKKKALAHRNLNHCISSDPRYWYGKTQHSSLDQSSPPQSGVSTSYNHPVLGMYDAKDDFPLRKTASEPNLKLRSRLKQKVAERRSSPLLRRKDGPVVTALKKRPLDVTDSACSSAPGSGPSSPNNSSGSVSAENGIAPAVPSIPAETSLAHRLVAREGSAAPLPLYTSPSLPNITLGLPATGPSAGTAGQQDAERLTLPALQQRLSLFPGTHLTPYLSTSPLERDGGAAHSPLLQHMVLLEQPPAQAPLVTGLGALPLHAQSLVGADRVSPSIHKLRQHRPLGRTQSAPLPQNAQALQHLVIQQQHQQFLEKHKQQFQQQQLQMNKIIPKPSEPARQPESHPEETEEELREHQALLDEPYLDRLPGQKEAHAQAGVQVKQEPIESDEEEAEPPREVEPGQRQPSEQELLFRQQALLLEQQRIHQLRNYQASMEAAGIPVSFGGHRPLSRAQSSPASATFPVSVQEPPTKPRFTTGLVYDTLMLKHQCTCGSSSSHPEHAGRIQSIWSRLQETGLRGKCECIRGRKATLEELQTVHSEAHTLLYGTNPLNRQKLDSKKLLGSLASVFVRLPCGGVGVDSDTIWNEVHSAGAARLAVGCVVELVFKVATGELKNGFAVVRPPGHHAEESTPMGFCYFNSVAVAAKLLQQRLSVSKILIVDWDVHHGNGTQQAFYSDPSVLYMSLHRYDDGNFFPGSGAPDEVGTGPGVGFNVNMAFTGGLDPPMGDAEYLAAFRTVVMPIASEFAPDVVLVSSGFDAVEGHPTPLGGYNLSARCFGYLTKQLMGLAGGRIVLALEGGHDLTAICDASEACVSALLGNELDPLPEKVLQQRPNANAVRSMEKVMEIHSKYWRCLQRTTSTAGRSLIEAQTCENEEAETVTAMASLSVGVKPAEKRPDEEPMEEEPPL

[2] = target: Serine/threonine-protein kinase mTOR (Homo sapiens, UniProt P42345); experiment: Inhibition of mTOR in human MV4-11 cells assessed as decrease in 4EBP1 phosphorylation at ser 65 residues at 0.01 to 10 uM after 24 hrs by Western blot analysis; format: cell-based
Procedure, shortened: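 Treatment of MV4-11 cells lasted 24 h at 0.01, 0.1, 1 and 10 μM. Lysis in RIPA buffer and BCA quantitation, then 30 μg protein by SDS-PAGE, PVDF transfer, 5% milk block, primary antibody overnight at 4 °C, HRP secondary 1 h and ECL detection. p-p70S6K (T389), p-4EBP1 (S65), p-Akt (S473) and p-ERK were probed.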

MV4-11 [3] = experiment: Antiproliferative activity against human MV4-11 cells after 72 hrs by MTT assay; format: functional, cell-based; conditions: MV4-11, 72 h
Histone deacetylase 11 = Histone deacetylase 11 (Homo sapiens, UniProt Q96DB2); experiment: Inhibition of recombinant full length N-terminal GST-tagged human HDAC11 expressed in baculovirus expression system using Ac-peptide-AMC as substrate preincubated for 15 mins followed by substrate addition and measured after 1 hr by fluorescence assay
Chain of Histone deacetylase 11 (Q96DB2 whole entry): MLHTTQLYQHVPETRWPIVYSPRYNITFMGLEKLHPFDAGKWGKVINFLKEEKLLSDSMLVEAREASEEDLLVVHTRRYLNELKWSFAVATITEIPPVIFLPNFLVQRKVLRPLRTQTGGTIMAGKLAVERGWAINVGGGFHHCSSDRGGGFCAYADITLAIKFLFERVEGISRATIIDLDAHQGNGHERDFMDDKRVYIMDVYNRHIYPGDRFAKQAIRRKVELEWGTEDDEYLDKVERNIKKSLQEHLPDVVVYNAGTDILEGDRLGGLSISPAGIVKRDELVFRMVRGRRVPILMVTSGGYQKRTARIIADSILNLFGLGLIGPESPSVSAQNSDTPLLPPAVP

MM1.S [4] = experiment: Cell cycle arrest in human MM1S cells assessed as accumulation at S phase at 2.5 nM after 24 hrs by propidium iodide/RNase staining-based FACS analysis (reference value: 24.49%); format: functional
MM1.S [5] = experiment: Induction of apoptosis in human MM1S cells assessed as viable cells at 80 nM after 48 hrs by Annexin V-FITC/propidium iodide staining-based flow cytometric analysis (reference value: 98.9%); format: functional; conditions: read-out: Activity
MM1.S [6] = experiment: Induction of apoptosis in human MM1S cells assessed as late apoptotic cells at 80 nM after 48 hrs by Annexin V-FITC/propidium iodide staining-based flow cytometric analysis (reference value: 0.42%); format: functional
MM1.S [7] = experiment: Induction of apoptosis in human MM1S cells assessed as necrotic cells at 320 nM after 48 hrs by Annexin V-FITC/propidium iodide staining-based flow cytometric analysis (reference value: 0.32%); format: functional
MV4-11 [8] = experiment: Cell cycle arrest in human MV4-11 cells assessed as accumulation at S phase at 5 nM after 24 hrs by propidium iodide/RNase staining-based FACS analysis (reference value: 36.42%); format: functional

For `C[C@@H]1CN(C(=O)Nc2ccc(-c3nc(N4CCOCC4)c4cnn(CCCCCCC(=O)NO)c4n3)cc2)CCO1`, the Activity (MM1.S [1]) was 1.78%, the IC50 (Histone deacetylase 4) was greater than 1000 nM and the inhibition [2] was “Active”. The IC50 (MV4-11 [3]) was 4.05 nM, the IC50 (Histone deacetylase 11) was greater than 1000 nM and the Activity (MM1.S [4]) was 21.59%. It also gave a viability at 0.08 µM (MM1.S [5]) of 49.7%, an Activity (MM1.S [6]) of 40.5% and an Activity (MM1.S [7]) of 2.2%. For the same compound, the Activity (MV4-11 [8]) was 21.32%.
